Source: PubChem (several laboratories)
Rows were chosen to be rich in hits. Some 2.1% of all compounds tested hit in one or more screens of this group.
STEP inh = STEP phosphatase inhibitors, primary screen, biochemical, fluorescence intensity, uHTS; recombinant STEP, OMFP fluorogenic substrate; inhibition, % at 20 µM; 360,000 tested, 0.25% active; AID 588621, 2011;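 active = inhibition at 20 µM, scaled per plate between control wells, above about 37%, limit read from the data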;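 also: 0% = DMSO with enzyme and substrate and 100% = substrate only without enzyme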
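System: STEP phosphatase, cell-free reaction; Buffer or medium: Bis-Tris pH 6.0 buffer with DTT, detergent; Incubation: 20 min at room temperature, dark; Measured by: fluorescence, 480/540 nm.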
DNMT1 inh = human DNMT1 methyltransferase inhibitors, primary screen, biochemical, molecular beacon, fluorescence, HinP1I cleavage, uHTS. inhibition (reported as % activation of signal), % at 10 µM. 360,000 tested, 0.83% active. AID 588458, 2011; in the data active = inhibition above about 50%
Scp1 inh = Scp-1 phosphatase inhibitors, primary screen, biochemical, colorimetric, uHTS; Carboxy-terminal domain RNA polymerase II polypeptide A small phosphatase 1 (Homo …; Recombinant Scp1, phosphopeptide, malachite green phosphate absorbance; inhibition, % at 20 µM; 340,000 tested, 0.88% active; AID 493091, 2011;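 active = inhibition above about 50% at 20 µM, limit read from the data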;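 also: plate controls were DMSO wells with enzyme for no effect and wells lacking enzyme for full effect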
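Test system: SCP-1 phosphatase catalytic domain, residues 76-261; measured by: colorimetric phosphate reagent with accelerator and stabiliser, absorbance at 630 nm; timing: enzyme reaction 45 min at room temperature, colour 5 min, stabilisation 30 min; also added: Phosphorylated 17-residue peptide substrate; compound dosing: one concentration, 20 µM, with 1.0% DMSO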
SUMO1 PPI mod = modulators of SUMO1 protein-protein interactions, primary screen, biochemical, uHTS. Small ubiquitin-related modifier 1 (Homo sapiens), P63165. SUMO1 binding to a labelled peptide, TR-FRET, 1 h. inhibition, % at 20 µM. 360,000 tested, 0.33% active. AID 602429, 2012; in the data active = inhibition above about 37%
Target sequence (P63165 whole entry, looked up): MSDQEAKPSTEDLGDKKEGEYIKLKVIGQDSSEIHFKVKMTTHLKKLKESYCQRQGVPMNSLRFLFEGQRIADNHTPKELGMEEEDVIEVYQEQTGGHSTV
LMPTP inh = LMPTP phosphatase inhibitors, primary screen, biochemical, fluorescence intensity, uHTS; Low molecular weight phosphotyrosine protein phosphatase (Homo sapiens), P24666; recombinant LMPTP-A, OMFP fluorogenic substrate; inhibition, % at 20 µM; 360,000 tested, 0.22% active;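 active = compounds that cut the enzyme signal by at least half of the control window in the single-dose screen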;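 also: plate controls were DMSO wells with enzyme plus substrate for no effect and substrate without enzyme for full effect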
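Buffer or medium: Bis-Tris pH 6.0, DTT, detergent; Assay system: LMPTP-A enzyme; Quantity: 0.625 nM enzyme; Detection: endpoint fluorescence intensity; Times: 50 min dark incubation at room temperature; Controls: substrate-only low control, DMSO enzyme-plus-substrate high control; Doses: single 20 µM dose; Read-out: percent inhibition versus substrate-only and uninhibited controls; Reagent: 400 µM OMFP.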
GRK2 aptamer HTS = compounds blocking aptamer binding on GRK2 – biochemical, human GRK2, bead flow cytometry, HTS, primary screen; Beta-adrenergic receptor kinase 1 (Homo sapiens), P25098; FAM-aptamer displacement from GRK2; inhibition of aptamer binding, % at 10 µM; 330,000 tested, 0.59% active; AID 488847, 2010;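 active = inhibition of aptamer binding above 40%, roughly 3 SD of noise, on plates passing a quality check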;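 also: median bead fluorescence of bound FAM aptamer so fluorescent compounds give negative values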
Target sequence (P25098 whole entry, looked up): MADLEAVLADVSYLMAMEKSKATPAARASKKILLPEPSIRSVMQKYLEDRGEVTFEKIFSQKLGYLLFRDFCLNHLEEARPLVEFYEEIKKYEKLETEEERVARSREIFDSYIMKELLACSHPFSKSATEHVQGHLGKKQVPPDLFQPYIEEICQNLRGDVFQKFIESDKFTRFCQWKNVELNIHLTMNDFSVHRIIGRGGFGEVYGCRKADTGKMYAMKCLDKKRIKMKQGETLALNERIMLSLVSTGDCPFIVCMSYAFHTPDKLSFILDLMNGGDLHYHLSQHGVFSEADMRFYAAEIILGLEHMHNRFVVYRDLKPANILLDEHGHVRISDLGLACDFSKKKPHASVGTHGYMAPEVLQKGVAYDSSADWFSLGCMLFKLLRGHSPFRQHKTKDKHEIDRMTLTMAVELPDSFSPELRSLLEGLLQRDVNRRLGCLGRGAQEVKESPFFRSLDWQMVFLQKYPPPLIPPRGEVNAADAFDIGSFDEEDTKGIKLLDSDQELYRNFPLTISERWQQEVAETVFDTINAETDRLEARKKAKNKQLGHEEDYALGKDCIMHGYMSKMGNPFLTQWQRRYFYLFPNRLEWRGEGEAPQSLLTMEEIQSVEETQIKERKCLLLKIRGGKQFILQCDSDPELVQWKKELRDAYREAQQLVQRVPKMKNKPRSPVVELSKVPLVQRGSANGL
Scp1 confirm = Scp-1 phosphatase inhibitors, retest, confirmation, biochemical, colorimetric, single concentration | inhibition, % at 20 µM | recombinant SCP-1 catalytic domain, phosphate release, malachite green absorbance | 2,500 tested, 61% active | shares compounds with Scp1 inh;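 also: plate controls were DMSO with enzyme for no effect and buffer wells lacking enzyme for full effect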
Scp-1 MG ctr = colorimetric readout interference by compounds, confirmation, artefact control for Scp-1 inhibitor project, biochemical, single concentration; shares compounds with Scp1 inh; Colorimetric interference counterscreen, malachite green absorbance 630 nm; apparent inhibition (interference), % at 20 µM; 2,500 tested, under 10 active;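 also: compounds added after enzyme reaction finished so only phosphate colour detection is probed; plate controls were DMSO wells with completed Scp-1 reaction for no effect and substrate wells lacking enzyme for full effect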
Scp-1 Tm shift = Scp-1 binding by thermal shift, confirmation, orthogonal assay for Scp-1 inhibitor project, biophysical, differential scanning fluorimetry. shares compounds with Scp1 inh. Recombinant SCP1, Sypro Orange thermal shift Tm. thermal shift relative to vanadate control, % at 40 µM. 1,500 tested, 25% active;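 active = substances whose mean melting-temperature shift, as a percentage of the reference inhibitor's shift, reaches about 5.3%, limit read from the data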;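 also: 0% = Tm of DMSO wells and 100% = Tm with sodium orthovanadate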
Starred values were filed as active, the others as inactive; nt = no result given.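 The calls were made as follows, unless noted: active = inhibition of at least 30% at 20 µM; inactive = the rest.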

SMILES	STEP inh	DNMT1 inh	Scp1 inh	SUMO1 PPI mod	LMPTP inh	GRK2 aptamer HTS	Scp1 confirm	Scp-1 MG ctr	Scp-1 Tm shift
C(=N\Nc1nccc(-c2cccnc2)n1)/c1ccccc1	-3.2	-3.0	-7.0	-13.1	0.9	2.0	nt	nt	nt
COc1ccc(/C=N\NC(=O)c2ccc([N+](=O)[O-])c(C)c2)cc1COc1ccccc1C(N)=O	6.5	-5.5	66.9*	54.3*	1.3	10.0	33.7*	-8.4	-3.4
COc1ccc(C(CNC(=O)C(CCSC)NC(=O)c2ccccc2OC)N2CCCCC2)cc1 (stereo not drawn)	1.3	0.5	-7.1	-0.8	0.6	0.0	nt	nt	nt
CCOC(=O)C1CCN(c2nc(C)cc(C)c2C#N)CC1	3.3	0.2	-4.0	2.3	0.9	1.0	nt	nt	nt
COc1ccc(N2CC(C(=O)Nc3nc4ccccc4s3)CC2=O)cc1 (stereo not drawn)	0.9	0.2	-4.3	2.6	-0.9	1.0	-3.0	-4.3	nt
NC(=O)C1CCN(C(=O)CCc2nc3sc4c(c3c(=O)[nH]2)CCCC4)CC1	3.7	35.2	58.2*	8.1	4.8	6.0	62.3*	-13.9	1.7
COc1ccccc1NS(=O)(=O)c1cccc(NS(=O)(=O)c2cc(C(=O)O)ccc2OC)c1	-2.7	-0.6	-12.4	10.4	-1.1	5.0	nt	nt	nt
O=C(CC1Sc2ccccc2NC1=O)OCC(=O)N1CCc2ccccc21 (stereo not drawn)	-0.6	-3.5	2.5	3.3	0.0	4.0	nt	nt	nt
COc1ccc(Nc2ncnc3ccccc23)cc1	1.2	0.3	-15.0	1.5	3.3	0.0	nt	nt	nt
O=c1c2c([nH]c3ccc(Br)cc13)CCCC2	-1.9	4.1	6.2	3.8	0.2	0.0	nt	nt	nt
Cc1ccc(N2CCCC2=O)cc1S(=O)(=O)N1CCOCC1	-1.6	2.9	-4.6	-4.3	0.2	6.0	nt	nt	nt
Cc1cccc(C)c1NC(=O)NC1(C(=O)N2CCN3CCCC3C2)CCCCC1 (stereo not drawn)	-0.5	1.6	70.3*	6.0	-1.5	0.0	-16.6	-12.9	nt
COc1ccc(-c2ccc(/C=N/NC(=O)c3cccnc3)o2)c([N+](=O)[O-])c1	32.4	-0.9	96.2*	-14.2	52.7*	nt	81.9*	-11.8	4.0
Cc1ccc(C(=O)N[C@H](C(=O)OCc2nnc(-c3ccccc3)o2)C(C)C)cc1	-2.0	-4.6	0.8	3.9	1.2	0.0	nt	nt	nt
CC(=O)c1ccc(NC(=O)c2noc3c2CCC3)cc1	0.6	42.0	61.9*	5.3	1.3	26.0	53.8*	-13.4	-0.7
CC(C)OC(=O)C1C2C=CC3(CN(Cc4cccs4)C(=O)C13)O2 (stereo not drawn)	-0.7	1.0	67.5*	-3.5	-1.5	1.0	-11.7	-10.1	nt
COc1cccc(OCC(=O)Nc2c3c(nn2-c2ccccc2)CS(=O)(=O)C3)c1	1.8	0.4	0.9	-4.0	0.5	1.0	nt	nt	nt
CSc1nnc(-c2cc[n+](C)cc2)n1CCO	-4.3	6.9	66.1*	-2.0	-5.0	0.0	9.7	-7.9	nt
CCCc1c(C(=O)N/N=C/c2cccs2)nnn1-c1nonc1N	1.4	19.9	29.9	8.9	7.3	3.0	nt	nt	nt
CCCc1c(C(=O)N/N=C/c2ccc(C)s2)nnn1-c1nonc1N	12.3	25.3	60.9*	-2.2	29.0	0.0	26.5	-6.5	nt
O=C(CCCc1c[nH]c2ccccc12)Nc1ccc2ccccc2c1	2.7	-16.4	58.5*	-2.4	1.3	0.0	-11.1	-5.4	nt
COc1ccc(CSc2nnc(-c3ccncc3)n2C)cc1F	1.0	1.6	-9.0	-2.3	-0.1	0.0	nt	nt	nt
CCCCCC(=O)Nc1cc(S(=O)(=O)N2CCCCC2)ccc1N1CCCCC1	6.4	-2.2	-0.7	-0.7	6.5	nt	nt	nt	nt
Cc1ccc(NC(=S)NCc2ccc(S(N)(=O)=O)cc2)cc1Cl	-2.9	-0.8	-10.4	3.7	0.1	2.0	nt	nt	nt
CC1C(C#N)=C(N)OC2=C1C(=O)CC(c1ccccc1)C2 (stereo not drawn)	1.7	-1.2	55.4*	-2.9	-0.5	4.0	-13.7	-9.3	nt
SMILES	STEP inh	DNMT1 inh	Scp1 inh	SUMO1 PPI mod	LMPTP inh	GRK2 aptamer HTS	Scp1 confirm	Scp-1 MG ctr	Scp-1 Tm shift
COC(=O)c1cc(O)cc(OC)c1C(=O)c1c(O)cc(C)cc1O	-2.0	-1.6	58.2*	7.6	1.4	4.0	31.4*	-17.5	0.6
CC(c1ccccc1)C1OCC(C[N+]2(C)CCCCC2)O1 (stereo not drawn)	-3.7	-1.6	93.3*	1.9	0.7	0.0	83.0*	-12.8	-4.8
Cn1c(NNC(=O)c2cccc3ccccc23)cc(=O)n(C)c1=O	-0.4	-4.9	-1.2	-10.1	-1.7	0.0	-3.8	0.9	nt
NN1C(=O)/C(=C2/Sc3ccccc3N2CCCS(=O)(=O)O)SC1=S	29.0	30.0	84.3*	-6.6	-0.4	6.0	72.6*	2.2	-10.5
Cc1ccc2nc(N/N=C/c3ccccc3C#N)nc(-c3ccccc3)c2c1	0.6	-1.3	12.0	-19.3	2.4	0.0	nt	nt	nt
CCn1nc(C)c([N+](=O)[O-])c1C(=O)NNC(=O)c1ccccc1Cl	-2.4	2.2	-6.2	0.8	-0.7	4.0	nt	nt	nt
C[C@]12c3[nH]c4ccccc4c3CCN1C(=O)C(CC(=O)NCCc1ccccn1)C[C@@H]2C(=O)N1CCCCC1 (stereo partly drawn)	-0.8	3.0	-8.3	-1.6	-6.0	4.0	nt	nt	nt
COc1cc(CN2CCN(C(=O)c3ccccc3F)CC2)cc(OC)c1OC	4.0	-0.3	0.1	1.1	-1.8	0.0	nt	nt	nt
